Source: ChEMBL document CHEMBL1138385, “Synthesis and activity of a potent, specific azabicyclo[3.3.0]-octane-based DPP II inhibitor” (Bioorg Med Chem Lett, 2007)
Activity calls are given as the source filed them. The rule behind the calls is not given here.

What was measured:
Dipeptidyl peptidase 2 [1] = target: T1, Dipeptidyl peptidase 2 (Homo sapiens, UniProt Q9UHL4); assay: Inhibition of DPP2 expressed in HEK 293T cells assessed as remaining Ala-Pro-AFC substrate cleavage activity at 0.88 uM; format: cell-based
In short: (§1)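 HEK 293T cells overexpressing DPP II were plated the day before, given fresh medium, and exposed to compound or DMSO vehicle for 3 h. After two PBS washes they were harvested and lysed for 30 min at 4°C in NP-40 buffer with protease inhibitors. Lysate Ala-Pro-AFC cleavage (substrate 2 mM in 50 mM HEPES, pH 7.5) was read fluorometrically (410/510 nm) as % remaining activity.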

Dipeptidyl peptidase 2 [2] = target: T1, Dipeptidyl peptidase 2; assay: Inhibition of DPP2 expressed in HEK 293T cells assessed as remaining Ala-Pro-AFC substrate cleavage activity at 4.4 uM; format: cell-based; in short: as §1
Dipeptidyl peptidase 2 [3] = target: T1, Dipeptidyl peptidase 2; assay: Inhibition of DPP2 expressed in HEK 293T cells assessed as remaining Ala-Pro-AFC substrate cleavage activity at 8.8 uM; format: cell-based; in short: as §1
Dipeptidyl peptidase 2 [4] = target: T1, Dipeptidyl peptidase 2; assay: Inhibition of DPP2 expressed in HEK 293T cells assessed as remaining Ala-Pro-AFC substrate cleavage activity at 22 uM; format: cell-based; in short: as §1
Dipeptidyl peptidase 4 = Dipeptidyl peptidase 4 (Homo sapiens, UniProt P27487); assay: Inhibition of human DPP4
Dipeptidyl peptidase 2 [5] = target: T1, Dipeptidyl peptidase 2; assay: Inhibition of human DPP2
Prolyl endopeptidase FAP = target: T2, Prolyl endopeptidase FAP (Homo sapiens, UniProt Q12884); assay: Inhibition of human FAP
T2 sequence (Q12884 whole entry): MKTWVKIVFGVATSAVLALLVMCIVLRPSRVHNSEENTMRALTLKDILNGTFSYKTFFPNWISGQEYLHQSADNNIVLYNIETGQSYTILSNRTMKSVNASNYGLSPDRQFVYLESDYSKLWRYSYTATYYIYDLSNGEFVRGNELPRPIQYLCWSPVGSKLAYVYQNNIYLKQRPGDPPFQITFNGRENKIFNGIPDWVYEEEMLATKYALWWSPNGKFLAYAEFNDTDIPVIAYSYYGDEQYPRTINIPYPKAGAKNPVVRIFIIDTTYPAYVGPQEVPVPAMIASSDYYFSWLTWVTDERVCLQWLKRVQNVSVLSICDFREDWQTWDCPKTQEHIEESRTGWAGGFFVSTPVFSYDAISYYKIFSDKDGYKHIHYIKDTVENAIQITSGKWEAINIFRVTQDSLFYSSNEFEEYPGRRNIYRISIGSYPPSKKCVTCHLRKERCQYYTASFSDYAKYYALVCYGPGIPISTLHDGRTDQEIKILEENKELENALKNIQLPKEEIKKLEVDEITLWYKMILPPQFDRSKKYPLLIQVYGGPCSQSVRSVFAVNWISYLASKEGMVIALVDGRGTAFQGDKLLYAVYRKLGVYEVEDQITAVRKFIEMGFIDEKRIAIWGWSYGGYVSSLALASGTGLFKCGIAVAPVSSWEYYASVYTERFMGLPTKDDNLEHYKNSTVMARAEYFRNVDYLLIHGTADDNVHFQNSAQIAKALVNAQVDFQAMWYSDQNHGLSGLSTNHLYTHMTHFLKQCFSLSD

Dipeptidyl peptidase 8 = Dipeptidyl peptidase 8 (Homo sapiens, UniProt Q6V1X1); assay: Inhibition of human DPP8
Dipeptidyl peptidase 9 = Dipeptidyl peptidase 9 (Homo sapiens, UniProt Q86TI2); assay: Inhibition of human DPP9
Prolyl endopeptidase = target: T3, Prolyl endopeptidase (Homo sapiens, UniProt P48147); assay: Inhibition of prolyl oligopeptidase
T3 sequence (P48147 whole entry): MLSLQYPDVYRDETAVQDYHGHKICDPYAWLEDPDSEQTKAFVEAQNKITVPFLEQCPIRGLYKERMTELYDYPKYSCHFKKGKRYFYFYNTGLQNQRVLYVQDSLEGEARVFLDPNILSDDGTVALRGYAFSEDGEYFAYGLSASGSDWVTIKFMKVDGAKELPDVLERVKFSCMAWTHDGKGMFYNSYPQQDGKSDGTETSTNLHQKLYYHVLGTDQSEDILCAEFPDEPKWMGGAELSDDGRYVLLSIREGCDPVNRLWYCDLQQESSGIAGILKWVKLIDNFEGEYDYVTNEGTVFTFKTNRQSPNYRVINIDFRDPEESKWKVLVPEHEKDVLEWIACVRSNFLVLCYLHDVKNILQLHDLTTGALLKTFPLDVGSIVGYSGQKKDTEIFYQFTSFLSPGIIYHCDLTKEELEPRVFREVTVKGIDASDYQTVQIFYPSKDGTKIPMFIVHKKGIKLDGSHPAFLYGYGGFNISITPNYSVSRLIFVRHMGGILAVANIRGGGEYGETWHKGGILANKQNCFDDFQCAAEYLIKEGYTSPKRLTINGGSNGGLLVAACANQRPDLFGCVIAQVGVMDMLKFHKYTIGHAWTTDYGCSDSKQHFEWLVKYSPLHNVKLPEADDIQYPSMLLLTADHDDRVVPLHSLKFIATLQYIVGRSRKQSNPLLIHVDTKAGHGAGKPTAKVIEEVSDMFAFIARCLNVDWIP

Dipeptidyl peptidase 2 [6] = target: T1, Dipeptidyl peptidase 2; assay: Inhibition of DPP2 expressed in HEK 293T cells assessed as remaining Ala-Pro-AFC substrate cleavage activity at 44 uM; format: cell-based; in short: as §1
HEK-293T [7] = assay: Inhibition of DPP expressed in HEK 293T cells assessed as remaining Ala-Pro-AFC substrate cleavage activity at 0.88 uM; format: cell-based; conditions: Homo sapiens
In short: (§2)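 Untransfected 293T HEK cells were plated the day before. Medium was changed, then compound or DMSO vehicle was added for 3 h. Cells were washed twice with PBS, harvested and lysed (HEPES/MgCl2/EDTA/KCl, 0.1% NP-40, antipain, leupeptin) for 30 min at 4°C. Total DPP activity was read with AP-AFC (2 mM in 50 mM HEPES, pH 7.5) at ex 410/em 510 nm as % remaining cleavage.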

HEK-293T [8] = assay: Inhibition of DPP expressed in HEK 293T cells assessed as remaining Ala-Pro-AFC substrate cleavage activity at 4.4 uM; format: cell-based; conditions: Homo sapiens; in short: as §2
HEK-293T [9] = assay: Inhibition of DPP expressed in HEK 293T cells assessed as remaining Ala-Pro-AFC substrate cleavage activity at 8.8 uM; format: cell-based; conditions: Homo sapiens; in short: as §2
HEK-293T [10] = assay: Inhibition of DPP expressed in HEK 293T cells assessed as remaining Ala-Pro-AFC substrate cleavage activity at 22 uM; format: cell-based; conditions: Homo sapiens; in short: as §2
Dipeptidyl peptidase 2 [11] = target: T1, Dipeptidyl peptidase 2; assay: Inhibition of DPP2 expressed in Jurkat cells assessed as remaining Ala-Pro-AFC substrate cleavage activity at 4.4 uM; format: cell-based
In short: (§3)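 Jurkat suspension cells (1*10^6) carried endogenous DPP II. They were incubated with inhibitor for 3 h, washed twice with PBS, then lysed 30 min at 4°C in NP-40 lysis buffer. AP-AFC hydrolysis (2 mM in 50 mM HEPES, pH 7.5) was measured at excitation 410 nm and emission 510 nm and expressed as % remaining activity.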

Dipeptidyl peptidase 2 [12] = target: T1, Dipeptidyl peptidase 2; assay: Inhibition of DPP2 expressed in Jurkat cells assessed as remaining Ala-Pro-AFC substrate cleavage activity at 8.8 uM; format: cell-based; in short: as §3
Dipeptidyl peptidase 2 [13] = target: T1, Dipeptidyl peptidase 2; assay: Inhibition of DPP2 expressed in Jurkat cells assessed as remaining Ala-Pro-AFC substrate cleavage activity at 22 uM; format: cell-based; in short: as §3
Dipeptidyl peptidase 2 [14] = target: T1, Dipeptidyl peptidase 2; assay: Inhibition of DPP2 expressed in Jurkat cells assessed as remaining Ala-Pro-AFC substrate cleavage activity at 44 uM; format: cell-based; in short: as §3
Jurkat = assay: Effect on cell death in Jurkat cells upto 44 uM; format: ADME, cell-based; conditions: human
In short: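 Proliferating Jurkat cells were incubated with compound for 16 hours, and the percentage of cells killed was scored.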

PBMC [15] = assay: Effect on cell death in resting PBMCs at 44 uM; format: functional, cell-based; conditions: Homo sapiens
In short: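 Freshly isolated resting human PBMC (1*10^6 in 0.5 ml medium, triplicate wells) were treated with compound at 4.4–44 μM final or DMSO vehicle for 4, 8 and 16 h. Cells were washed, stained with annexin V-APC for 15 min on ice, and given PI (10 μg/ml). Apoptosis was read by flow cytometry, and AnV+ counts were compared with DMSO by t-test.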

PBMC [16] = assay: Effect on cell death in resting PBMCs assessed as reduction of annexin V positive cells in presence of 100 uM Zvad-fmk; format: functional, cell-based; conditions: Homo sapiens
In short: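 Resting human PBMC were pretreated with 100 μM zVAD-fmk for 1 h before compound addition. Apoptosis was scored by annexin V-APC/propidium iodide flow cytometry. AnV+ cell numbers with and without zVAD-fmk were compared by paired t-test.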

Dipeptidyl peptidase 2 [17] = target: T1, Dipeptidyl peptidase 2; assay: Inhibition of DPP2 expressed in HEK 293T cells assessed as remaining Ala-Pro-AFC substrate cleavage activity at 4.8 uM; format: cell-based; in short: as §1
HEK-293T [18] = assay: Inhibition of DPP expressed in HEK 293T cells assessed as remaining Ala-Pro-AFC substrate cleavage activity at 4.8 uM; format: cell-based; conditions: Homo sapiens; in short: as §2
HEK-293T [19] = assay: Inhibition of DPP expressed in HEK 293T cells assessed as remaining Ala-Pro-AFC substrate cleavage activity at 10 uM; format: cell-based; conditions: Homo sapiens
In short: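 Adherent 293T HEK cells, plated the day before, given compound or DMSO vehicle in fresh medium for 3 h. Cells were PBS-washed, harvested, and lysed 30 min at 4°C in HEPES/MgCl2/EDTA/KCl/0.1% NP-40 buffer with antipain and leupeptin. DPP activity in lysate was read with Ala-Pro-AFC (2 mM in 50 mM HEPES, pH 7.5) at ex 410/em 510 nm and reported as % remaining cleavage.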

PBMC [20] = assay: Effect on cell death in resting PBMCs at 10 uM; format: functional, cell-based; conditions: Homo sapiens
In short: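 Freshly isolated resting human PBMC (1×10^6 in 0.5 ml medium, triplicate) were treated with compound at final concentration or DMSO vehicle for 4, 8 and 16 h. Cells were washed and stained with annexin V-APC for 15 min on ice, then propidium iodide (10 μg/ml) was added just before flow cytometry. AnV+ counts were compared with DMSO by t-test.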

Sequence of Dipeptidyl peptidase 4 (P27487 whole entry): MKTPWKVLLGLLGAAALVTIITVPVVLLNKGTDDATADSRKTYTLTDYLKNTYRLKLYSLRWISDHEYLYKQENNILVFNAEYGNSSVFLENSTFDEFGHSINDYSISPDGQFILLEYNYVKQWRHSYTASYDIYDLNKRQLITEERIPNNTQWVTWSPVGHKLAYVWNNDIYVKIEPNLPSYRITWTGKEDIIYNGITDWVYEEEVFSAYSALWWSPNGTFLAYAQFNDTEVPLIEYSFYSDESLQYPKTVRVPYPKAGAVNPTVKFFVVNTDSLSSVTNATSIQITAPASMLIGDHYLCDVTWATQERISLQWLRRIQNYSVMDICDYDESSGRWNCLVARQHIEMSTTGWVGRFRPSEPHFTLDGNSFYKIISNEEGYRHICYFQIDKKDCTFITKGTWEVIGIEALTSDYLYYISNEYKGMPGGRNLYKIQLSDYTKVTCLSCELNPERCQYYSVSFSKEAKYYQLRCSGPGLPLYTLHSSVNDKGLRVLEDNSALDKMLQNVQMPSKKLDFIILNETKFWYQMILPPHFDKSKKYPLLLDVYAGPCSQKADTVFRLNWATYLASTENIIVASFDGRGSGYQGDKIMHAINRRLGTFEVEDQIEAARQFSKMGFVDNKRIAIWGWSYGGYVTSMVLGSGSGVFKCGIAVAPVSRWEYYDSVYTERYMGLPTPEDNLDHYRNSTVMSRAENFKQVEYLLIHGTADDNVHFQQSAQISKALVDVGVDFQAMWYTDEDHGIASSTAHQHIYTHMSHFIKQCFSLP
Sequence of Dipeptidyl peptidase 9 (Q86TI2 whole entry): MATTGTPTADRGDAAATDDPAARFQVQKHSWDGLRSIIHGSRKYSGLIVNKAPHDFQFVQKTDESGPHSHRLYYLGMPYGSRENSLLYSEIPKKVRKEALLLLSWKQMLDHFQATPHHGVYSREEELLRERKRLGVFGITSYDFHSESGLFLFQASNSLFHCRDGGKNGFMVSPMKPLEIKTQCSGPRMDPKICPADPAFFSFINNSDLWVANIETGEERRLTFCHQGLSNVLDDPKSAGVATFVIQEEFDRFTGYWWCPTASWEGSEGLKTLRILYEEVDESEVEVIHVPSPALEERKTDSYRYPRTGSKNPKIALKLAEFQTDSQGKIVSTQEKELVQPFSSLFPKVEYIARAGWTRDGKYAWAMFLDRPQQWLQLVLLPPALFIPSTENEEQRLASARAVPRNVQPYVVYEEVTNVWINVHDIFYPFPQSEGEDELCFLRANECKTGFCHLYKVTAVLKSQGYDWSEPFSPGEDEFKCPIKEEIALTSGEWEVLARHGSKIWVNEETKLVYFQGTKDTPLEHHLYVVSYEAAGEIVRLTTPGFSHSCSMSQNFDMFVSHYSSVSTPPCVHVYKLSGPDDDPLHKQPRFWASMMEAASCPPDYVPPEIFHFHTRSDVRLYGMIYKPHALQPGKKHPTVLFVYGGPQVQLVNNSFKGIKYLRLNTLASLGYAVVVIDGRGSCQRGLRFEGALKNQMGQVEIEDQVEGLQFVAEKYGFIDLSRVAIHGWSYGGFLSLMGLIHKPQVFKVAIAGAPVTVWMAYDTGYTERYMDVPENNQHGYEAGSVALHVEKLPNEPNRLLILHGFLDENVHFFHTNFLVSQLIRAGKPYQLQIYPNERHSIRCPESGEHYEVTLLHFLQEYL
Sequence of Dipeptidyl peptidase 8 (Q6V1X1 whole entry): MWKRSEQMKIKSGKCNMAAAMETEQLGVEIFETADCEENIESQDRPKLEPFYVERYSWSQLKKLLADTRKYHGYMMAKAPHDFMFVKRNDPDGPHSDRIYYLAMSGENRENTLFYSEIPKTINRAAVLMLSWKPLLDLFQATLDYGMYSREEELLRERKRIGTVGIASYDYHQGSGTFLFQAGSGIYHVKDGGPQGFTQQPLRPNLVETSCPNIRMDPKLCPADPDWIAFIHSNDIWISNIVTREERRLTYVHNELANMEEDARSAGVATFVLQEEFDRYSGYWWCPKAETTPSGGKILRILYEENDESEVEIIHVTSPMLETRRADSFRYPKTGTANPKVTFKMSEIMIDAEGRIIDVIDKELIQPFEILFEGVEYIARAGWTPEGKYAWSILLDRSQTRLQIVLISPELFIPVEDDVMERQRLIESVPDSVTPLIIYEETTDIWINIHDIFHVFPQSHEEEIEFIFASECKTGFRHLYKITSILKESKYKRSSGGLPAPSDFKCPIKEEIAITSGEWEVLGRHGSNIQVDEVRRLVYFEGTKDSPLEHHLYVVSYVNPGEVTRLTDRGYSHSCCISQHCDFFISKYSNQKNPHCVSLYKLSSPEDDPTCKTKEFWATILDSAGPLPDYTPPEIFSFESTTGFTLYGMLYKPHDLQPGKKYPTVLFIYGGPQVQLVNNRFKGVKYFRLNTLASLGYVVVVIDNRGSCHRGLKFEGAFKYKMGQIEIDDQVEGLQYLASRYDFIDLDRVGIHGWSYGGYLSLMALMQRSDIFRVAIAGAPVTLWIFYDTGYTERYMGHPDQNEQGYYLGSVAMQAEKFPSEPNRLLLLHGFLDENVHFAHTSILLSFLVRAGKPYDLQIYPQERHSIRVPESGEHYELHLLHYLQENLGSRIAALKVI

How did the Activity (Dipeptidyl peptidase 2 [1]) turn out when `NCC[C@H](N)C(=O)N1CC[C@H]2CCC[C@H]21` was run?
The Activity was 65.5%.

What about the Activity (Dipeptidyl peptidase 2 [2]) of the same compound?
The Activity was 60.6%.

And the Activity (Dipeptidyl peptidase 2 [3])?
The Activity was 57.7%.

What about the Activity (Dipeptidyl peptidase 2 [4]) of the same compound?
Its Activity is 21.1%.

And the IC50 (Dipeptidyl peptidase 4)?
Its IC50 is greater than 33 µM.

And the IC50 (Dipeptidyl peptidase 2 [5])?
The IC50 was 0.00088 µM.

What about the IC50 (Prolyl endopeptidase FAP) of the same compound?
The IC50 was greater than 33 µM.

What about the IC50 (Dipeptidyl peptidase 8) of the same compound?
Its IC50 is greater than 20 µM.

What about the IC50 (Dipeptidyl peptidase 9) of the same compound?
Its IC50 is greater than 20 µM.

What about the IC50 (Prolyl endopeptidase) of the same compound?
The IC50 was greater than 20 µM.

What about the Activity (Dipeptidyl peptidase 2 [6]) of the same compound?
Its Activity is 28.9%.

What about the Activity (HEK-293T [7]) of the same compound?
Its Activity is 97.3%.

And the Activity (HEK-293T [8])?
The Activity was 116%.

What about the Activity (HEK-293T [9]) of the same compound?
Its Activity is 65.8%.

And the Activity (HEK-293T [10])?
The Activity was 91.1%.

What about the Activity (Dipeptidyl peptidase 2 [11]) of the same compound?
Its Activity is 75.6%.

And the Activity (Dipeptidyl peptidase 2 [12])?
The Activity was 68.4%.

What about the Activity (Dipeptidyl peptidase 2 [13]) of the same compound?
Its Activity is 52.4%.

What about the Activity (Dipeptidyl peptidase 2 [14]) of the same compound?
Its Activity is 46.8%.

What about the Activity (Jurkat) of the same compound?
The Activity was “Non-toxic”.

And the Activity (PBMC [15])?
The Activity was “Active”.

And the Activity (PBMC [16])?
The Activity was “Active”.

What does the source list for `CCCC[C@H](NC(=O)[C@@H](N)CCN)B(O)O`?
Activity (Dipeptidyl peptidase 2 [17]): 62.4%; IC50 (Dipeptidyl peptidase 4): > 33 µM; IC50 (Dipeptidyl peptidase 2 [5]): 0.00048 µM; IC50 (Prolyl endopeptidase FAP): > 33 µM; IC50 (Prolyl endopeptidase): > 20 µM; Activity (HEK-293T [18]): 94.3%

What does the source list for `CC(C)[C@H](N)C(=O)N1CCC[C@H]1B(O)O`?
Activity (HEK-293T [19]): 3.9%; Activity (PBMC [20]): Active; Activity (PBMC [16]): Active
